MCL1-BIM inh: inhibitors of human MCL1 binding to BIM-BH3 peptide; GST-MCL1 / FITC-Bim-BH3 fluorescence polarization; inhibition, % at 10.9 µM; actives 0.68% (n = 320,000); AID 2057;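 active = inhibition above the mean inhibition of all tested compounds plus 3 SD, set per campaign, cut at about 40% in these data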;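 also: 0% = DMSO wells and 100% = unlabeled Bim-BH3 peptide control; higher means more loss of mP so more displacement of Bim peptide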
RBBP9 inh: blocks human serine hydrolase RBBP9. O75884. recombinant RBBP9, FP-Rh probe fluorescence polarization. inhibition, % at 7.94 µM. actives 0.2% (n = 220,000). AID 1515;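 active = inhibition above the campaign mean of all tested compounds plus 3 SD, cut at about 14% in these data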;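 also: plate controls were DMSO wells with RBBP9 for no effect and wells lacking RBBP9 protein for full effect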
Target sequence (O75884 whole entry, looked up): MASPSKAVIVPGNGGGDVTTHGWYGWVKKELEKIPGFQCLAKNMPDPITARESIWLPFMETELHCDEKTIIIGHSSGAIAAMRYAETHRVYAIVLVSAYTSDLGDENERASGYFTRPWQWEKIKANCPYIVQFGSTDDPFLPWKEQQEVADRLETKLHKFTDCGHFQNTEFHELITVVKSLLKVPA
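system = RBBP9 protein | input = RBBP9 at 2.5 µM in dispensed solution, before mixing | measured by = fluorescence polarization (mP), excitation 525 nm, emission 598 nm | incubation = enzyme-compound preincubation 30 min, then probe labeling 45 min, 25 °C | buffer or medium = Tris-NaCl-Pluronic buffer, pH 8.0 | compound = single dose 7.94 µM | also added = FP-Rh probe, 375 nM dispensing solution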
Mcl1 Bid PPI: Mcl-1/Bid interaction inhibition; Q07820; TR-FRET Mcl-1/Bid-Dy647 peptide binding, 1536-well; inhibition, % at 21.7 µM; actives 0.97% (n = 220,000);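 active = compounds that cut the binding signal by more than half at the single screening dose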;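 also: His-tagged Mcl-1 with europium anti-His antibody binding Bid BH3 peptide; 0% = Mcl-1 plus peptide wells and 100% = peptide-only wells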
EBV gp42 inh: inhibitors of Epstein-Barr virus glycoprotein 42; Q1HVG2; Fluorescence polarization binding assay, mP read-out; inhibition, % (tested at 21.74 µM); actives 0.42% (n = 220,000); in the data active = inhibition above about 50%
Mcl1 Noxa PPI: Mcl-1/Noxa interaction inhibition. actives 1.5% (n = 220,000). TR-FRET Mcl-1/Noxa peptide binding, 2 h. Q07820. inhibition, % at 21.7 µM;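 active = compounds that cut the protein-peptide binding signal by more than 50% relative to plate controls in a single-dose test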;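 also: His-tagged Mcl-1 with rhodamine Noxa BH3 peptide and terbium anti-His antibody; 0% = Mcl-1 plus Noxa peptide wells and 100% = peptide-only wells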
Mcl-1 Bim block: inhibitors of Bim-Mcl-1 interaction, human; actives 0.1% (n = 190,000); inhibition, % at 10 µM; Bead-based flow cytometry, Bim peptide-Mcl-1 binding; Q07820; in the data active = inhibition above about 40%;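 also: 0% = no compound tracer wells and 100% = peptide blocker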
Bcl-xL conf: counter-screen for MCL1 inhibitors: confirmation of human Bcl-xL inhibitors | shares compounds with MCL1-BIM inh | GST-Bcl-xL / FITC-Bim BH3 peptide FP binding | inhibition, % at 10.9 µM | actives 54% (n = 1,700) | AID 2166;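 active = inhibition above a cutoff equal to the mean inhibition of all tested compounds plus 3 SD, cut at about 30% in these data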;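 also: 0% = DMSO wells and 100% = unlabeled Bim BH3 control peptide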
Target sequence (Q07817 whole entry, looked up): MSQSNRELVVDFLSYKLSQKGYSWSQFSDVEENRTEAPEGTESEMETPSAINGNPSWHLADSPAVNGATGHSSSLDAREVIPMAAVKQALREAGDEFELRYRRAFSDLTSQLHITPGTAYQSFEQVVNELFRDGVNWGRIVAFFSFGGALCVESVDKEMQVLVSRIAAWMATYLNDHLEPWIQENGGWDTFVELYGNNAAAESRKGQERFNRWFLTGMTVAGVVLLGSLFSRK
MCL1 BIM confirm: MCL1-BIM-BH3 interaction inhibition, confirmation | shares compounds with MCL1-BIM inh | actives 61% (n = 1,700) | AID 2168 | inhibition, % at 10.9 µM | GST-MCL1 / FITC-Bim-BH3 fluorescence polarization;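 active = inhibition above the average of all tested compounds plus 3 SD, cut at about 40% in these data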;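 also: 0% = DMSO wells and 100% = unlabeled Bim-BH3 control peptide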
* = called active by the depositor; / = no result given; + = active, no number. The list is not random: actives were taken first. Their share in the collection is about 2.2%.

SMILES | MCL1-BIM inh | RBBP9 inh | Mcl1 Bid PPI | EBV gp42 inh | Mcl1 Noxa PPI | Mcl-1 Bim block | Bcl-xL conf | MCL1 BIM confirm
Cc1ccc(NC2=CC(=O)C(=O)c3ccccc32)c(C)c1 | 4 | / | / | / | / | / | / | /
CC1(NC(=O)CCc2nc3sc4c(c3c(=O)[nH]2)CCCC4)CCS(=O)(=O)C1 (configuration not stated) | 42* | / | / | / | / | / | 9 | 44*
COc1ccc(C(=O)NC(=S)Nc2cccnc2)cc1[N+](=O)[O-] | 42* | -2 | -24 | 9 | 13 | -4 | 22 | 19
COc1ccc(C(=O)/C=C/c2ccsc2)cc1CSCC(=O)O | 18 | / | / | / | / | / | / | /
Oc1cc2c(cc1O)[C@H]1c3ccc(O)c(O)c3OC[C@@]1(O)C2 | 57* | / | / | / | / | / | 76* | 108*
N#C/C(=C/c1ccco1)C(N)=S | 58* | 4 | -12 | -3 | -6 | / | 17 | 25
Cn1c(CNc2ccc(O)cc2)nc2ccccc21 | 66* | / | / | / | / | / | 81* | 82*
CC(C)n1cnnc1SCC(=O)NC(=O)c1ccccc1 | -6 | / | / | / | / | / | / | /
COc1ccc(CCNC(=O)CSc2nc(=O)n3cc(C)ccc3n2)cc1OC | 4 | / | / | / | / | / | / | /
COC(=O)C(Nc1nccs1)(OC)C(F)(F)F (configuration not stated) | 68* | 1 | -31 | 60* | -13 | -4 | 71* | 106*
O=C1N=C(N2CCN(c3ccccc3)CC2)S/C1=C/c1cccs1 | 18 | -2 | -67 | -17 | -2 | -4 | / | /
CC1=CCC2C(=O)N(c3ccc(N4CCOCC4)cc3)C(=O)C2C1 (configuration not stated) | 12 | 2 | -34 | -10 | 11 | / | / | /
COc1cc(NC(C)CCCN)c2ncccc2c1 (configuration not stated) | 53* | / | / | / | / | / | 32* | 50*
C#CCNc1c2c(nc3ncnn13)CC(C)CC2 (configuration not stated) | 0 | 8 | -31 | -12 | 2 | / | / | /
COc1cccc2c1C(=O)c1c(O)c3c(c(O)c1C2=O)C[C@@](O)(C(=O)CO)C[C@@H]3O[C@H]1C[C@H](N)[C@@H](O)[C@H](C)O1 | + | / | / | / | / | / | + | +
Cc1cc(O)c(CN(C)C)c2c1C(=O)/C(=C/c1ccco1)O2 | 61* | / | / | / | / | / | 78* | 89*
CC(=O)Nc1ccc(N2C(=O)c3cccc4c(O)ccc(c34)C2=O)cc1 | + | / | / | / | / | / | + | +
Cc1[nH]c2ccc(C(=O)OC(C)C(=O)N(C)c3ccccc3)cc2c1C (configuration not stated) | -1 | / | / | / | / | / | / | /
CC(C)C1OC2(C)OC(=N)C1(C#N)C(C#N)(C#N)C2c1ccccc1 (configuration not stated) | 103* | 4 | -25 | 31 | 17 | -7 | 32* | 48*
N#Cc1c(-c2ccco2)cc(-c2cccnc2)nc1N | 75* | 0 | -12 | 2 | 62* | 7 | 16 | 12
C/C(CC(=O)Nc1ccccc1F)=N\NC(=O)Cc1ccc(Cl)cc1 | 21 | -8 | -9 | -3 | -5 | -1 | / | /
COc1ccccc1Nc1nc(-c2cccc(N3C(=O)c4ccccc4C3=O)c2)cs1 | -3 | -7 | -38 | 5 | 20 | -2 | / | /
CSCCC(NC(=O)C12CC3CC(CC(C3)C1)C2)C(=O)OCC(=O)c1ccc(C)cc1 (configuration not stated) | 14 | 4 | -22 | -21 | -1 | -4 | / | /
CCOC(=O)CN(C(=O)CNC(=O)c1ccco1)C(C(=O)NC1CCCCC1)c1cccs1 (configuration not stated) | 92* | -2 | 1 | -1 | -2 | -4 | 46* | 52*
COc1cccc(C(C)NC(=O)Nc2ccccc2Cl)c1 (configuration not stated) | 5 | -4 | -25 | -10 | 7 | 1 | / | /
CC1(C)CC(=O)C2=C(C1)OC(N)=C(C#N)C2c1cc2c(cc1[N+](=O)[O-])OCO2 (configuration not stated) | + | -2 | -49 | 94* | 25 | -6 | 108* | 132*
CCN1CC=C2C(C#N)=C(N)C(C#N)(C#N)[C@H](c3cccc(OC)c3OC)[C@H]2C1 | 151* | -5 | / | / | / | 2 | 52* | 65*
FC(F)(F)c1cccc(N2CCC(N=CN3CCCCCC3)=N2)c1 | -2 | -1 | -28 | -1 | 9 | 0 | / | /
Cc1ccccc1C1C(C#N)=C2N=C(N)c3c(sc4c3CCCCC4)N2C2=C1C(=O)CC(C)(C)C2 (configuration not stated) | 54* | 5 | -147 | 13 | -125 | 2 | 39* | 51*

Assay outcomes as filed in PubChem.
